# Compound activity: PubChem BioAssay, Johns Hopkins Ion Channel Center
# MrgX1 agonist – agonists of human MrgX1 receptor, primary screen, HEK293 cells, Fluo-4 calcium flux | Mas-related G-protein coupled receptor member X1 (Homo sapiens), Q96LB2 | B-score at 10 µM | Fluo-4 calcium fluorescence, agonist mode; active compounds read high | hit rate 0.44% among 310,000 | AID 588627, 2011;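 active means calcium response B-score plate-corrected fluorescence ratio at least 3 library SD, with starting fluorescence B-score inside 5 SD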
# Target sequence (Q96LB2 whole entry, looked up): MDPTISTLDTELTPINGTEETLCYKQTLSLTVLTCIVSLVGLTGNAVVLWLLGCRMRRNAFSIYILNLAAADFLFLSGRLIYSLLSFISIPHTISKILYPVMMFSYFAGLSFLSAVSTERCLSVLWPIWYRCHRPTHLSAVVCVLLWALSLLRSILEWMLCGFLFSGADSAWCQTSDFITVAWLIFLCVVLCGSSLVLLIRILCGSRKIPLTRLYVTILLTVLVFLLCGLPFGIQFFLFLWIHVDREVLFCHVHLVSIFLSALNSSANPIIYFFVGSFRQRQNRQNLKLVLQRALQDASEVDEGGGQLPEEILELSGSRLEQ
#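 Test system: HEK293 cells stably expressing human MrgX1 receptor; Input: fifteen thousand cells per well; Dosing: compound delivered in addition one of three; Schedule: overnight seeding, then 1 h dark dye loading; Technique: Fluo-4 NW calcium fluorescence; Measure: B-scored fluorescence response ratio; Controls: positive and negative controls per plate.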
# MrgX1 antag – antagonists of human MrgX1 receptor, primary screen, HEK293 cells, Fluo-4 calcium flux | Mas-related G-protein coupled receptor member X1 (Homo sapiens), Q96LB2 | BAM8-22 antagonism; active compounds read low | B-score at 10 µM | hit rate 1.3% among 310,000 | AID 588676, 2011;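 active means calcium-response B-score plate-corrected more than 3 library SD below zero, starting fluorescence within 5 deviations, no agonist response on first addition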;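 further: peak minus trough fluorescence over baseline after final BAM8-22 challenge near maximal dose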
# RGS4 pot – RGS4 potentiators or activators, primary screen, cell-based, HEK293 M3R inducible RGS4, calcium flux; hit rate 0.92% among 310,000; B-score at 10 µM; AID 463111, 2010; carbachol calcium flux Fluo4; active compounds read low;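 active means B-score of the integrated calcium signal more than 4 SD below the library mean, with starting fluorescence not abnormally high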;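 further: negative B-score means reduced calcium response which marks RGS4 activation or potentiation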
#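 System – HEK293 FlpIn-TREx cells, stable M3R, doxycycline-inducible RGS4 · Reagent – ECmax carbachol challenge · Times – compound preincubation 20 min at room temperature before agonist · Technique – Fluo4 fluorescence kinetic imaging of calcium · Measure – B score of integrated Fluo4 ratio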
# MrgX1 allo act – positive allosteric modulators of MrgX1, primary screen, HEK293 cells, Fluo-4 calcium flux. FDSS; active compounds read high. hit rate 0.63% among 310,000. B-score at 10 µM. AID 588675, 2011;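 active means plate-corrected calcium response at least 3 library SD above typical, normal starting fluorescence, not activating the receptor alone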;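 further: compound read alongside a low EC10 to EC30 dose of BAM8-22 agonist; peak minus trough fluorescence over baseline measured at the second addition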
# RGS4 block – RGS4 inhibitors, primary screen, cell-based, HEK293 M3R inducible RGS4, calcium flux; Regulator of G-protein signaling 4 (Homo sapiens), P49798; Fluo-4 calcium flux; active compounds read high; triggered by carbachol at its EC20; B-score at 10 µM; hit rate 0.45% among 310,000; AID 463165, 2010;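 active means B-score, a plate-corrected calcium signal, over three deviations above library mean, with baseline fluorescence within five deviations of library mean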;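 further: RGS4 expression induced by doxycycline in cells with stable M3 receptor; B-score is computed from the integrated fluorescence ratio over baseline after carbachol; higher B-score means a larger calcium signal and so more RGS4 inhibition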
# Target sequence (P49798 whole entry, looked up): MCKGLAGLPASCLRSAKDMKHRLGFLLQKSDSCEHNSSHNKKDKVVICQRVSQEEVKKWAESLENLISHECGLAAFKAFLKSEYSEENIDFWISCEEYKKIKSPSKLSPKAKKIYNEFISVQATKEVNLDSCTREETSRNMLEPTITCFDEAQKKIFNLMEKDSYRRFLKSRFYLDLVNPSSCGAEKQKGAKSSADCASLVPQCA
# Numbers without * were called inactive; i = inactive; · = no result shown. A selection: hits, their analogues and other compounds. The true share with any hit is near 3.5%.
SMILES,MrgX1 agonist,MrgX1 antag,RGS4 pot,MrgX1 allo act,RGS4 block
O=C(NC(=S)NNC(=O)[C@H]1C[C@@H]1c1ccccc1)c1ccc(F)cc1,i,i,i,i,i
COCc1ccc(CN2CCC(C(=O)Nc3cccc(-c4cccc(Cl)c4)c3)CC2)o1,i,i,-8.1*,i,i
O=C(c1cccc(C(=O)N(c2ccccn2)C2CCCCC2)c1)N(c1ccccn1)C1CCCCC1,i,-6.8*,i,i,i
CCOC(=O)c1sc(=NC(=O)CCSc2ccccc2)n(C)c1C,i,i,i,i,i
COc1cc(N2C(=O)C=CC2=O)c(OC)cc1Cl,i,i,-7.1*,i,i
CC(OC(=O)CC1CCCC1)C(=O)Nc1ccc(Cl)cn1 (stereo unspecified),i,i,i,i,i
Cc1ccc(C2(C)NC(=O)N(CC(=O)NNC(=O)c3ccoc3C)C2=O)cc1 (stereo unspecified),i,i,i,i,i
NS(=O)(=O)c1ccc(CCNCc2ccccc2OCc2ccc(F)cc2)cc1,i,-4.8*,i,i,i
Cc1cccc(C)c1OCC(O)Cn1c2ccccc2c2ccccc21 (stereo unspecified),i,i,-7.1*,i,i
O=c1c(/C=N/OCc2ccc(Cl)cc2Cl)c[nH]n1-c1cccc(Cl)n1,45*,i,i,i,i
CCCCCOC(=O)c1ccc(OC(=O)c2cncc(Br)c2)cc1,i,i,i,i,i
Cc1ccc(CCN2CC(C(=O)NC(C)C)CC2=O)cc1 (stereo unspecified),i,i,i,i,i
O=C(N1CCOCC1)N1CCN(C(c2ccccc2)c2ccccc2)CC1,i,i,i,i,i
CS(=O)(=O)C1=NN2C(=N)/C(=C\c3ccc(OC(=O)c4ccco4)cc3)C(=O)N=C2S1,i,i,i,12*,i
Cn1c(N)c(C(=O)COC(=O)CC(NC(=O)c2ccccc2Cl)c2ccccc2)c(=O)n(C)c1=O (stereo unspecified),i,i,i,i,i
CCC1C(c2ccccc2)N(C)C(c2ccccc2)CC1(O)c1ccccc1 (stereo unspecified),i,i,-7.7*,i,i
Cc1cc(C(=O)NCCCN2CCCC2=O)cs1,i,i,i,i,i
O=C(Nc1cccnc1)Nc1cccc([N+](=O)[O-])c1,i,-5.2*,i,i,i
COc1ccccc1OCC(=O)Nc1nnc(C2CCCC2)s1,i,i,i,i,i
COc1ccc(OCC(=O)N/N=C2\CCc3ccccc32)cc1,i,i,i,i,i
COc1ccccc1-c1nnn(CC#N)n1,i,-7.5*,i,i,i
Cc1ccc2c(c1)C(O)(c1c(C)[nH]c3ccccc13)C(=O)N2 (stereo unspecified),i,i,i,i,6.3*
O=C(C(=O)N1CCCCC1)c1c(-c2ccccc2)[nH]c2ccccc12,i,i,i,i,i
NCCCCCc1nnc(SCc2ccc(Cl)c(Cl)c2)o1,i,i,-7.1*,i,i
Cc1ccc2oc(-c3cccc(NC(=S)NC(=O)/C=C/c4ccco4)c3)nc2c1,i,i,-7.1*,i,i
SMILES,MrgX1 agonist,MrgX1 antag,RGS4 pot,MrgX1 allo act,RGS4 block
COc1ccc(CNC(=O)C(C)n2nc(C)n3c(cc4occc43)c2=O)cc1 (stereo unspecified),i,-8.1*,i,i,i
CCN(CC)S(=O)(=O)c1ccc(C2=NOC3(C2)N(C)c2ccccc2C3(C)C)cc1 (stereo unspecified),i,i,-8.4*,i,i
NC(=O)c1cccc(C(N)=O)n1,i,i,i,i,i
O=C(c1ccc2nc3ccccc3c(=O)n2c1)N1CCN(Cc2ccc3c(c2)OCO3)CC1,i,-9.6*,i,i,i
O=C(/C=C/c1ccc([N+](=O)[O-])cc1)/C=C/c1ccco1,i,i,i,i,16*
O=C(OCC(=O)N(CCc1ccccc1)Cc1ccccc1)c1ccccc1NCCO,i,i,-8.4*,i,i
CN(CCOC(=O)c1ccc2c(c1)OCO2)C(C)(C)C,i,i,i,i,i
Cc1onc(-c2c(F)cccc2Cl)c1C(=O)NCc1ccc2c(c1)OCO2,i,i,-7.4*,i,i
O=C(NC1CC1)c1ccc2c(c1)N(Cc1ccccc1)CCS2,i,i,i,i,i
CC(=O)C(=Nc1ccccc1Cl)NNc1ccc(Cl)cc1,i,i,-11*,i,i
CC(C)NCC(O)COCCOc1ccc(C(C)(C)C)cc1 (stereo unspecified),i,-5.2*,i,i,i
O=C(Nc1ccc2nc3n(c(=O)c2c1)CCCCC3)C(=O)N1CCN(c2ccccc2F)CC1,i,i,i,i,i
COc1cccc([C@@H]2CC=C(C(=O)O)[C@H](c3ccccc3F)N2S(=O)(=O)c2ccc(C)cc2)c1,i,i,·,8.3*,·
Cc1ccc(N(CC(=O)NCc2ccco2)C(=O)CNS(=O)(=O)c2ccc(F)cc2)c(C)c1,i,i,i,i,i
CCNC(=S)N(CCCO)Cc1cc2cc3c(cc2[nH]c1=O)OCCO3,i,i,i,i,i
CC1CCCC(NC(=O)CCC(=O)N2CCOc3ccccc32)C1C (stereo unspecified),i,i,i,i,i
CC1CCCCC1NC(=S)NC(=O)c1sc2ccccc2c1Cl (stereo unspecified),i,i,i,i,i
